Columns and labels:
Spleen [1] = assay: Drug uptake in ICR mouse spleen at 370 kBq/100 ul, iv at 10 mins by gamma-counting analysis; assay type: ADME, organism-based; details: in vivo
Outline: (§1)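 Male ICR mice (5 weeks, about 20 g) got 18F tracer in saline (370 KBq per 100 μL) via tail vein; n = 5 per time point, killed at 2, 10, 30, 60 min. Organs weighed and γ-counted; percent dose per gram wet tissue from comparison with diluted injectate aliquots.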

Kidney [2] = assay: Drug uptake in ICR mouse kidney at 370 kBq/100 ul, iv at 60 mins by gamma-counting analysis; assay type: ADME, organism-based; details: in vivo, 1 h; outline: as §1
Brain [3] = assay: Drug uptake in wild type C57BL6 mouse brain at 370 KBq/100 ul after 1 hr by autoradiographic analysis; assay type: ADME, tissue-based; details: in vitro
Outline: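 Paraffin brain sections from 12-month-old male control C57BL6 mice were deparaffinized through xylene and graded ethanol, then held in PBS (0.2 M, pH 7.4) for 30 min. They were incubated with the ¹⁸F tracer (370 KBq per 100 μL) for 1 h at room temperature. Sections were washed in 40% EtOH, rinsed with water for 1 min, dried, and exposed to a phosphor plate for 2 h. The same sections were then stained with thioflavin S.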

Lung [4] = assay: Drug uptake in ICR mouse lung at 370 kBq/100 ul, iv at 2 mins by gamma-counting analysis; assay type: ADME, organism-based; details: in vivo; outline: as §1
Spleen [5] = assay: Drug uptake in ICR mouse spleen at 370 kBq/100 ul, iv at 30 mins by gamma-counting analysis; assay type: ADME, organism-based; details: in vivo, 0.5 h; outline: as §1
Intestine [6] = assay: Drug uptake in ICR mouse intestine assessed per organ at 370 kBq/100 ul, iv at 10 mins by gamma-counting analysis; assay type: ADME, organism-based; details: in vivo
Outline: (§2)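 Male ICR mice (5 weeks, about 20 g) got 18F tracer in saline (370 KBq per 100 μL) via tail vein; n = 5 per time point, killed at 2, 10, 30, 60 min. Organs removed and γ-counted against diluted injectate; expressed as % injected dose per organ.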

Stomach [7] = assay: Drug uptake in ICR mouse stomach assessed per organ at 370 kBq/100 ul, iv at 10 mins by gamma-counting analysis; assay type: ADME, organism-based; details: in vivo; outline: as §2
Kidney [8] = assay: Drug uptake in ICR mouse kidney at 370 kBq/100 ul, iv at 2 mins by gamma-counting analysis; assay type: ADME, organism-based; details: in vivo; outline: as §1
Lung [9] = assay: Drug uptake in ICR mouse lung at 370 kBq/100 ul, iv at 60 mins by gamma-counting analysis; assay type: ADME, organism-based; details: in vivo, 1 h; outline: as §1
Brain [10] = assay: Drug uptake in ICR mouse brain at 370 kBq/100 ul, iv at 60 mins by gamma-counting analysis; assay type: ADME, organism-based; details: in vivo, 1 h; outline: as §1
Spleen [11] = assay: Drug uptake in ICR mouse spleen at 370 kBq/100 ul, iv at 2 mins by gamma-counting analysis; assay type: ADME, organism-based; details: in vivo; outline: as §1
Blood [12] = assay: Drug uptake in ICR mouse blood at 370 kBq/100 ul, iv at 10 mins by gamma-counting analysis; assay type: ADME, organism-based; details: in vivo; outline: as §1
Blood [13] = assay: Drug uptake in ICR mouse blood at 370 kBq/100 ul, iv at 60 mins by gamma-counting analysis; assay type: ADME, organism-based; details: in vivo, 1 h; outline: as §1
Stomach [14] = assay: Drug uptake in ICR mouse stomach assessed per organ at 370 kBq/100 ul, iv at 2 mins by gamma-counting analysis; assay type: ADME, organism-based; details: in vivo; outline: as §2
Intestine [15] = assay: Drug uptake in ICR mouse intestine assessed per organ at 370 kBq/100 ul, iv at 2 mins by gamma-counting analysis; assay type: ADME, organism-based; details: in vivo; outline: as §2
Liver [16] = assay: Drug uptake in ICR mouse liver at 370 kBq/100 ul, iv at 10 mins by gamma-counting analysis; assay type: ADME, organism-based; details: in vivo; outline: as §1
Bone [17] = assay: Drug uptake in ICR mouse bone at 370 kBq/100 ul, iv at 30 mins by gamma-counting analysis; assay type: ADME, organism-based, Bone element; details: in vivo, 0.5 h; outline: as §1
Brain [18] = assay: Ratio of drug uptake in brain at 2 mins to drug uptake in brain at 60 mins in ICR mouse at 370 KBq/100 ul, iv; assay type: ADME, organism-based; details: in vivo
Outline: (§3)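 Normal male ICR mice (5 weeks, about 20 g) received the ¹⁸F tracer in saline (370 KBq per 100 μL) by tail-vein injection. Groups of n = 5 were killed at 2, 10, 30 and 60 min. Organs were removed, weighed and γ-counted against diluted aliquots of the injectate, giving % dose per gram. Stomach and intestine were expressed per organ. The brain ratio is 2 min/60 min uptake. Values are mean ± SD.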

Brain [19] = assay: Drug uptake in ICR mouse brain at 370 kBq/100 ul, iv at 10 mins by gamma-counting analysis; assay type: ADME, organism-based; details: in vivo; outline: as §1
[20] = n-Octanol-PBS buffer partition coefficient, log D of the compound at 1.5 MBq after 3 mins at pH 7.4; assay type: physicochemical
Outline: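 The tracer was partitioned between n-octanol and PBS by vortexing for 3 min at room temperature, then centrifuged for 5 min at 3000 rpm. Samples of the octanol (50 μL) and aqueous (500 μL) layers were counted. log D is the log of the octanol/PBS counts-per-gram ratio. The octanol layer was repartitioned until values were consistent. Measured in triplicate and repeated three times.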

Lung [21] = assay: Drug uptake in ICR mouse lung at 370 kBq/100 ul, iv at 30 mins by gamma-counting analysis; assay type: ADME, organism-based; details: in vivo, 0.5 h; outline: as §1
Bone [22] = assay: Drug uptake in ICR mouse bone at 370 kBq/100 ul, iv at 2 mins by gamma-counting analysis; assay type: ADME, organism-based, Bone element; details: in vivo; outline: as §1
Spleen [23] = assay: Drug uptake in ICR mouse spleen at 370 kBq/100 ul, iv at 60 mins by gamma-counting analysis; assay type: ADME, organism-based; details: in vivo, 1 h; outline: as §1
Brain [24] = assay: Drug uptake in healthy human brain at 370 KBq/100 ul after 1 hr by autoradiographic analysis; assay type: ADME, tissue-based; details: in vitro
Lung [25] = assay: Drug uptake in ICR mouse lung at 370 kBq/100 ul, iv at 10 mins by gamma-counting analysis; assay type: ADME, organism-based; details: in vivo; outline: as §1
Liver [26] = assay: Drug uptake in ICR mouse liver at 370 kBq/100 ul, iv at 2 mins by gamma-counting analysis; assay type: ADME, organism-based; details: in vivo; outline: as §1
Kidney [27] = assay: Drug uptake in ICR mouse kidney at 370 kBq/100 ul, iv at 10 mins by gamma-counting analysis; assay type: ADME, organism-based; details: in vivo; outline: as §1
Heart [28] = assay: Drug uptake in ICR mouse heart at 370 kBq/100 ul, iv at 10 mins by gamma-counting analysis; assay type: ADME, organism-based; details: in vivo; outline: as §1
Heart [29] = assay: Drug uptake in ICR mouse heart at 370 kBq/100 ul, iv at 2 mins by gamma-counting analysis; assay type: ADME, organism-based; details: in vivo; outline: as §1
Heart [30] = assay: Drug uptake in ICR mouse heart at 370 kBq/100 ul, iv at 30 mins by gamma-counting analysis; assay type: ADME, organism-based; details: in vivo, 0.5 h; outline: as §1
Liver [31] = assay: Drug uptake in ICR mouse liver at 370 kBq/100 ul, iv at 30 mins by gamma-counting analysis; assay type: ADME, organism-based; details: in vivo, 0.5 h; outline: as §1
[32] = Displacement of [125I]-IMPY from amyloid beta (1 to 42) fibrils after 2 hrs by gamma-counting analysis
Outline: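 Competition binding with aggregated Aβ1-42 fibrils and [125I]IMPY (60000−100000 cpm/100 μL) in 0.05% BSA (1 mL total); inhibitors 10⁻⁴−10^−8.5 M in ethanol. Incubated 37 °C for 2 h, then GF/B vacuum filtration with PBS (0.02 M, pH 7.4) washes and γ counting. Three repeats; IC50 converted to Ki by Cheng−Prusoff.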

Bone [33] = assay: Drug uptake in ICR mouse bone at 370 kBq/100 ul, iv at 60 mins by gamma-counting analysis; assay type: ADME, organism-based, Bone element; details: in vivo, 1 h; outline: as §1
Blood [34] = assay: Drug uptake in ICR mouse blood at 370 kBq/100 ul, iv at 2 mins by gamma-counting analysis; assay type: ADME, organism-based; details: in vivo; outline: as §1
Intestine [35] = assay: Drug uptake in ICR mouse intestine assessed per organ at 370 kBq/100 ul, iv at 30 mins by gamma-counting analysis; assay type: ADME, organism-based; details: in vivo, 0.5 h; outline: as §2
Intestine [36] = assay: Drug uptake in ICR mouse intestine assessed per organ at 370 kBq/100 ul, iv at 60 mins by gamma-counting analysis; assay type: ADME, organism-based; details: in vivo, 1 h; outline: as §2
Bone [37] = assay: Drug uptake in ICR mouse bone at 370 kBq/100 ul, iv at 10 mins by gamma-counting analysis; assay type: ADME, organism-based, Bone element; details: in vivo; outline: as §1
Brain [38] = assay: Drug uptake in ICR mouse brain at 370 kBq/100 ul, iv at 2 mins by gamma-counting analysis; assay type: ADME, organism-based; details: in vivo; outline: as §1
Liver [39] = assay: Drug uptake in ICR mouse liver at 370 kBq/100 ul, iv at 60 mins by gamma-counting analysis; assay type: ADME, organism-based; details: in vivo, 1 h; outline: as §1
Heart [40] = assay: Drug uptake in ICR mouse heart at 370 kBq/100 ul, iv at 60 mins by gamma-counting analysis; assay type: ADME, organism-based; details: in vivo, 1 h; outline: as §1
Stomach [41] = assay: Drug uptake in ICR mouse stomach assessed per organ at 370 kBq/100 ul, iv at 60 mins by gamma-counting analysis; assay type: ADME, organism-based; details: in vivo, 1 h; outline: as §3
Brain [42] = assay: Drug uptake in ICR mouse brain at 370 kBq/100 ul, iv at 30 mins by gamma-counting analysis; assay type: ADME, organism-based; details: in vivo, 0.5 h; outline: as §1
Kidney [43] = assay: Drug uptake in ICR mouse kidney at 370 kBq/100 ul, iv at 30 mins by gamma-counting analysis; assay type: ADME, organism-based; details: in vivo, 0.5 h; outline: as §1
Blood [44] = assay: Drug uptake in ICR mouse blood at 370 kBq/100 ul, iv at 30 mins by gamma-counting analysis; assay type: ADME, organism-based; details: in vivo, 0.5 h; outline: as §1
Stomach [45] = assay: Drug uptake in ICR mouse stomach assessed per organ at 370 kBq/100 ul, iv at 30 mins by gamma-counting analysis; assay type: ADME, organism-based; details: in vivo, 0.5 h; outline: as §2

Drug uptake (Spleen [1]): 2.64 % ID/g
Drug uptake (Kidney [2]): 2.54 % ID/g
Drug uptake (Brain [3]): Not Active
Drug uptake (Lung [4]): 5.3 % ID/g
Drug uptake (Spleen [5]): 2.18 % ID/g
Drug uptake (Intestine [6]): 22.9 %ID
Drug uptake (Stomach [7]): 12.32 %ID
Drug uptake (Kidney [8]): 8.51 % ID/g
Drug uptake (Lung [9]): 2.34 % ID/g
Drug uptake (Brain [10]): 1.78 % ID/g
Drug uptake (Spleen [11]): 4.13 % ID/g
Drug uptake (Blood [12]): 3.04 % ID/g
Drug uptake (Blood [13]): 2.74 % ID/g
Drug uptake (Stomach [14]): 5.08 %ID
Drug uptake (Intestine [15]): 10.81 %ID
Drug uptake (Liver [16]): 9.32 % ID/g
Drug uptake (Bone [17]): 2.46 % ID/g
Ratio (Brain [18]): 2.28
Drug uptake (Brain [19]): 2.05 % ID/g
logD at 0.05 h [20]: 2.86
Drug uptake (Lung [21]): 2.81 % ID/g
Drug uptake (Bone [22]): 1.75 % ID/g
Drug uptake (Spleen [23]): 1.79 % ID/g
Drug uptake (Brain [24]): Not Active
Drug uptake (Lung [25]): 3.15 % ID/g
Drug uptake (Liver [26]): 14.22 % ID/g
Drug uptake (Kidney [27]): 4.79 % ID/g
Drug uptake (Heart [28]): 3.35 % ID/g
Drug uptake (Heart [29]): 5.5 % ID/g
Drug uptake (Heart [30]): 3.16 % ID/g
Drug uptake (Liver [31]): 6.47 % ID/g
Ki [32]: 76.9 nM
Drug uptake (Bone [33]): 3.93 % ID/g
Drug uptake (Blood [34]): 5.07 % ID/g
Drug uptake (Intestine [35]): 28.65 %ID
Drug uptake (Intestine [36]): 25.16 %ID
Drug uptake (Bone [37]): 1.92 % ID/g
Drug uptake (Brain [38]): 4.05 % ID/g
Drug uptake (Liver [39]): 4.21 % ID/g
Drug uptake (Heart [40]): 2.5 % ID/g
Drug uptake (Stomach [41]): 12.02 %ID
Drug uptake (Brain [42]): 2.06 % ID/g
Drug uptake (Kidney [43]): 3.73 % ID/g
Drug uptake (Blood [44]): 3.16 % ID/g
Drug uptake (Stomach [45]): 12.93 %ID
Compound: CNc1ccc(-c2nc3cc(OCCOCCOCC[18F])ccc3o2)cn1
